Key:
Plasmodium falciparum = test: Antiplasmodial activity against chloroquine-resistant Plasmodium falciparum W2 infected in human A+ erythrocytes assessed as inhibition of parasite proliferation after 48 hrs; assay type: functional, organism-based; conditions: W2, 48 h
In short: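 W2 parasites were cultured in RPMI 1640 with 25 mM HEPES, 25 mM NaHCO3 and 10% A+ human serum at 2.5% hematocrit, at 37 °C under 10% O2/6% CO2/84% N2. After 48 h exposure without medium change, cells were stained with hydroethidine (0.05 mg/mL in PBS, 20 min, dark, 37 °C). Parasitaemia was read by flow cytometry. IC50 came from three independent experiments.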

[1] = test system: Human immunodeficiency virus 1; test: Antiviral activity against HIV1 3B infected in human MT4 cells assessed as inhibition of virus-induced cytopathic effect after 4 days by MTT assay; assay type: functional, organism-based; conditions: Human immunodeficiency virus 1, 3B, MT4, 96 h
[2] = test system: Human immunodeficiency virus 2; test: Antiviral activity against HIV2 ROD infected in human MT4 cells assessed as inhibition of virus-induced cytopathic effect after 4 days by MTT assay; assay type: functional, organism-based; conditions: Human immunodeficiency virus 2, ISOLATE ROD, MT4, 96 h
[3] = Cytotoxicity against human MT4 cells after 4 days by MTT assay; assay type: cell-based
In short: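 Uninfected MT-4 cells were run in parallel with the antiviral test under the same conditions: 10⁵ cells/mL, serial compound dilutions from DMSO stocks, 4 days at 37 °C. Viability was read by MTT. CC50 is the concentration that lowers viability of uninfected cells by 50%.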

THP-1 = test: Cytotoxicity against human THP1 cells using propidium iodide staining after 72 hrs by flow cytometry; assay type: cell-based; conditions: THP-1, 72 h
[4] = Selectivity index, ratio of IC50 for human THP1 cells to IC50 for chloroquine-resistant Plasmodium falciparum W2; assay type: toxicity, cell-based, THP-1; conditions: read-out: Selectivity Index

Row | SMILES | IC50 (Plasmodium falciparum) | IC50 [1] | IC50 [2] | CC50 at 96 h [3] | IC50 (THP-1) | selectivity ratio [4]
1 | Nc1ccc2oc(-c3ccccc3)c(O)c(=O)c2c1 | > 27 µM | 216 µM | 216 µM | 216 µM | 27 µM | 
2 | Nc1ccc2oc(-c3cccc(C(F)(F)F)c3)c(O)c(=O)c2c1 | > 2 µM | 8.1 µM | 8.1 µM | 8.1 µM | 2 µM | 
3 | Nc1ccc2oc(-c3ccc(C(F)(F)F)cc3)c(O)c(=O)c2c1 | > 50 µM | 3.9 µM | 3.9 µM | 3.9 µM | > 125 µM | 
4 | COc1c(-c2ccccc2)oc2ccc(NC(C)=O)cc2c1=O | 18 µM | 200 µM | 200 µM | 200 µM | > 125 µM | > 6.9
5 | COc1ccccc1-c1oc2ccc(NC(C)=O)cc2c(=O)c1OC | 16 µM | 154 µM | 154 µM | 154 µM | 108 µM | 6.7
6 | COc1cccc(-c2oc3ccc(NC(C)=O)cc3c(=O)c2OC)c1 | > 5 µM | 369 µM | 369 µM | 369 µM | 5 µM | 
7 | COc1ccccc1/C=C/C(=O)c1cc(NC(C)=O)ccc1O | 13.4 µM | 37.8 µM | 37.8 µM | 37.8 µM | > 125 µM | > 9.3
8 | COc1cccc(/C=C/C(=O)c2cc(NC(C)=O)ccc2O)c1 | 13.2 µM | 40 µM | 40 µM | 40 µM | 93.7 µM | 7.1
9 | COc1ccc(/C=C/C(=O)c2cc(NC(C)=O)ccc2O)cc1 | 6.7 µM | 38.7 µM | 38.7 µM | 38.7 µM | 59.2 µM | 8.8
10 | CC(=O)Nc1ccc(O)c(C(=O)/C=C/c2ccccc2F)c1 | 12.3 µM | 33.8 µM | 33.8 µM | 33.8 µM | > 125 µM | > 10.2
11 | CC(=O)Nc1ccc(O)c(C(=O)/C=C/c2cccc(F)c2)c1 | 15.7 µM | 30.1 µM | 30.1 µM | 30.1 µM | 78.6 µM | 5
12 | CC(=O)Nc1ccc(O)c(C(=O)/C=C/c2ccc(F)cc2)c1 | 16.9 µM | 41.1 µM | 41.1 µM | 41.1 µM | 68.8 µM | 4.1
13 | CC(=O)Nc1ccc(O)c(C(=O)/C=C/c2cccc(C(F)(F)F)c2)c1 | 11.3 µM | 32.1 µM | 32.1 µM | 32.1 µM | 8.4 µM | 
14 | CC(=O)Nc1ccc(O)c(C(=O)/C=C/c2ccc(C(F)(F)F)cc2)c1 | 11.6 µM | 21.1 µM | 21.1 µM | 21.1 µM | 15.5 µM | 1.3
15 | CC(=O)Nc1ccc2oc(-c3ccccc3)cc(=O)c2c1 | > 50 µM | 184 µM | 184 µM | 184 µM | 97 µM | 
16 | COc1ccccc1-c1cc(=O)c2cc(NC(C)=O)ccc2o1 | > 50 µM | 226 µM | 226 µM | 226 µM | 50 µM | 
17 | COc1cccc(-c2cc(=O)c3cc(NC(C)=O)ccc3o2)c1 | > 10 µM | > 404 µM | > 404 µM | > 404 µM | 10 µM | 
18 | COc1ccc(-c2cc(=O)c3cc(NC(C)=O)ccc3o2)cc1 | > 50 µM | 226 µM | 226 µM | 226 µM | 74 µM | 
19 | CC(=O)Nc1ccc2oc(-c3ccccc3F)cc(=O)c2c1 | 40 µM | 205 µM | 205 µM | 205 µM | > 125 µM | > 3.1
20 | CC(=O)Nc1ccc2oc(-c3cccc(F)c3)cc(=O)c2c1 | 50 µM | 240 µM | 240 µM | 240 µM | > 125 µM | > 2.5
21 | CC(=O)Nc1ccc2oc(-c3ccc(F)cc3)cc(=O)c2c1 | > 22 µM | 203 µM | 203 µM | 203 µM | 22 µM | 
22 | CC(=O)Nc1ccc2oc(-c3cccc(C(F)(F)F)c3)cc(=O)c2c1 | 50 µM | 10 µM | 10 µM | 10 µM | 50 µM | 
23 | CC(=O)Nc1ccc2oc(-c3ccc(C(F)(F)F)cc3)cc(=O)c2c1 | > 10 µM | 330 µM | 330 µM | 330 µM | 10 µM | 
24 | COc1cccc(-c2cc(=O)c3cc(N)ccc3o2)c1 | 31 µM | 247 µM | 247 µM | 247 µM | > 125 µM | > 4

Row | SMILES | IC50 (Plasmodium falciparum) | IC50 [1] | IC50 [2] | CC50 at 96 h [3] | IC50 (THP-1) | selectivity ratio [4]
25 | COc1ccc(-c2cc(=O)c3cc(N)ccc3o2)cc1 | 35 µM | 240 µM | 240 µM | 240 µM | 124 µM | 3.5
26 | Nc1ccc2oc(-c3ccccc3F)cc(=O)c2c1 | > 44 µM | 284 µM | 283 µM | 283 µM | 44 µM | 
27 | Nc1ccc2oc(-c3ccc(F)cc3)cc(=O)c2c1 | > 10 µM | 264 µM | 264 µM | 264 µM | 10 µM | 
28 | Nc1ccc2oc(-c3cccc(C(F)(F)F)c3)cc(=O)c2c1 | > 34 µM | 138 µM | 138 µM | 138 µM | 34 µM | 
29 | Nc1ccc2oc(-c3ccc(C(F)(F)F)cc3)cc(=O)c2c1 | > 1.9 µM | 273 µM | 273 µM | 273 µM | 1.9 µM | 
30 | CC(=O)Nc1ccc2oc(-c3ccccc3)c(O)c(=O)c2c1 | > 36 µM | 64.7 µM | 64.7 µM | 64.7 µM | 36 µM | 
31 | COc1ccccc1-c1oc2ccc(NC(C)=O)cc2c(=O)c1O | 50 µM | 385 µM | 385 µM | 385 µM | > 125 µM | > 2.5
32 | COc1cccc(-c2oc3ccc(NC(C)=O)cc3c(=O)c2O)c1 | 50 µM | 33.3 µM | 33.3 µM | 33.3 µM | 50 µM | 
33 | COc1ccc(-c2oc3ccc(NC(C)=O)cc3c(=O)c2O)cc1 | > 9 µM | 98.7 µM | 98.7 µM | 98.7 µM | 9 µM | 
34 | CC(=O)Nc1ccc2oc(-c3ccccc3F)c(O)c(=O)c2c1 | > 47 µM | 171 µM | 171 µM | 171 µM | 47 µM | 
35 | CC(=O)Nc1ccc2oc(-c3cccc(F)c3)c(O)c(=O)c2c1 | > 36 µM | 26.5 µM | 26.5 µM | 26.5 µM | 36 µM | 
36 | CC(=O)Nc1ccc2oc(-c3ccc(F)cc3)c(O)c(=O)c2c1 | > 26 µM | 34.1 µM | 34.1 µM | 34.1 µM | 26 µM | 
37 | CC(=O)Nc1ccc2oc(-c3cccc(C(F)(F)F)c3)c(O)c(=O)c2c1 | > 1 µM | 5.7 µM | 5.7 µM | 5.7 µM | 1 µM | 
38 | CC(=O)Nc1ccc2oc(-c3ccc(C(F)(F)F)cc3)c(O)c(=O)c2c1 | > 50 µM | 7.3 µM | 7.3 µM | 7.3 µM | > 50 µM | 
39 | COc1ccccc1-c1oc2ccc(N)cc2c(=O)c1O | 46 µM | 222 µM | 222 µM | 222 µM | 102 µM | 2.2
40 | COc1cccc(-c2oc3ccc(N)cc3c(=O)c2O)c1 | > 2 µM | 40.8 µM | 40.8 µM | 40.8 µM | 2 µM | 
41 | COc1ccc(-c2oc3ccc(N)cc3c(=O)c2O)cc1 | > 29 µM | 239 µM | 239 µM | 239 µM | 29 µM | 
42 | Nc1ccc2oc(-c3ccccc3F)c(O)c(=O)c2c1 | > 38 µM | 44.5 µM | 44.5 µM | 44.5 µM | 38 µM | 
43 | Nc1ccc2oc(-c3cccc(F)c3)c(O)c(=O)c2c1 | > 30 µM | 35.3 µM | 35.3 µM | 35.3 µM | 30 µM | 
44 | Nc1ccc2oc(-c3ccc(F)cc3)c(O)c(=O)c2c1 | > 4 µM | 92.6 µM | 92.6 µM | 92.6 µM | 4 µM | 
45 | CC(=O)Nc1ccc(O)c(C(=O)/C=C/c2ccccc2)c1 | 15.9 µM | 49.8 µM | 49.8 µM | 49.4 µM | 85.5 µM | 5.4
46 | Nc1ccc2oc(-c3ccccc3)cc(=O)c2c1 [6-AMINOFLAVONE] | > 36 µM | 209 µM | 209 µM | 209 µM | 36 µM | 
47 | COc1cccc2c1C(=O)c1c(O)c3c(c(O)c1C2=O)C[C@@](O)(C(=O)CO)C[C@@H]3O[C@H]1C[C@H](N)[C@H](O)[C@H](C)O1 [DOXORUBICIN] |  |  |  |  | 0.07 µM | 
